ChEMBL document CHEMBL2429803, “Animal toxicity of hairpin pyrrole-imidazole polyamides varies with the turn unit” (J Med Chem, 2013)
Values belong to the compound of their own block, whether it stands above or below them. The source made the active and inactive calls. The rule behind the calls is not given here.

Tests used:
[1] = Drug uptake in human LNCAP cell nucleus at 2 uM after 24 hrs by confocal microscopic analysis; assay type: ADME, cell-based
In short: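 LNCaP cells incubated 24 h with 2 μM of the fluorescein-conjugated polyamide. Nuclear localization imaged by confocal microscopy.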

[2] = Drug uptake in nucleus of C57BL/6J mouse liver at 3 mg/kg, sc after 24 hrs by confocal microscopic analysis; assay type: ADME, organism-based; set-up: dose 3 mg/kg, route subcutaneous; conditions: in vivo
In short: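 Male C57BL/6J mice, 2 per group, injected with 50 nmol (~3 mg/kg) of fluorescein-conjugated polyamide and sacrificed 24 h later. Liver fixed in 10% formalin for 48 h, cryoprotected in 15% then 30% sucrose, and frozen. Nuclear fluorescence assessed by confocal microscopy in 10 μm sections.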

Mus musculus [3] = assay: Acute toxicity in C57BL/6J mouse assessed as weight loss at 10 mg/kg, sc after 9 days; assay type: organism-based; set-up: dose 10 mg/kg, route subcutaneous; conditions: in vivo, 216 h
In short: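 Male C57BL/6J mice, 8 weeks old, were acclimated 3 days and then given a single sc injection of 1, 3 or 10 mg/kg in 25% DMSO/saline vehicle (up to 200 μL), n = 4 per group. Weight, behaviour and appearance were monitored daily for 9 days before sacrifice. The humane end point was visible duress or weight loss over 15% of the original.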

LNCaP [4] = assay: Induction in GADD45A level in human LNCAP cells after 72 hrs by RT-PCR analysis; assay type: functional, cell-based
In short: (§1)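 LNCaP cells, 50 000 per well, adhered 36–48 h, then treated with 1, 3 or 10 μM for 72 h. Total RNA extracted on columns and transcripts quantified by RT-qPCR.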

Mus musculus [5] = assay: Acute toxicity in C57BL/6J mouse assessed as lesions in heart at 1 to 10 mg/kg, sc after 9 days; assay type: organism-based; set-up: dose 1-10 mg/kg, route subcutaneous; conditions: in vivo, 216 h
In short: (§2)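 Male C57BL/6J mice, 8 weeks old, received a single sc dose (1, 3 or 10 mg/kg in 25% DMSO/saline, n = 4 per group) and were sacrificed after 9 days. Two representative animals per group were fixed in 10% formalin. Cecum, duodenum, heart, ileum, kidney, liver, lung, pancreas, spleen and stomach were examined blind by a veterinary pathologist and lesions graded mild, moderate or severe.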

[6] = Metabolic stability in human liver microsomes after 1 hr by LC/MS/MS analysis; assay type: ADME, Microsome; conditions: read-out: Stability
In short: (§3)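 Compound incubated at 37 °C for 60 min with 1 mg/mL human or mouse liver microsomes in 100 mM KH2PO4, 3 mM MgCl2, pH 7.4, with 2 mM NADPH or without it. Stopped with ice-cold methanol, then precipitate removed. Analyzed by LC/MS/MS as % remaining versus time zero. Duplicates.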

Mus musculus [7] = assay: Toxicity in C57BL/6J mouse assessed as total WBC count at 1 mg/kg, sc administered once every 3 days for a cycle of six injections measured 2 days post last injection; assay type: organism-based; set-up: dose 1 mg/kg, route subcutaneous; conditions: in vivo, 48 h
In short: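 Male C57BL/6J mice, blood taken by retroorbital bleed before dosing; after 1 week recovery, sc injections once every 3 d in 20% DMSO:normal saline, six injections; bled again at end point (2 days after final injection). K2EDTA blood sent for hematology (WBC, RBC, hemoglobin, neutrophils, lymphocytes); n = 5, mean with std.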

LNCaP [8] = assay: Genotoxicity in human LNCAP cells assessed as DNA strand breaks at 10 uM after 48 hrs by comet assay; assay type: toxicity, cell-based
In short: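 LNCaP cells, 100 000 per well, adhered 36–48 h, then treated 48 h at 10 μM (5 μM doxorubicin for 4 h as control). Alkaline comet assay imaged at 10× by confocal microscopy. More than 100 comets scored per condition. Damage reported as % DNA in tail.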

Mus musculus [9] = assay: Toxicity in C57BL/6J mouse assessed as morbidity at 1 mg/kg, sc administered every 3 days for a cycle of 3 injections; assay type: organism-based; set-up: dose 1 mg/kg, route subcutaneous; conditions: in vivo, 72 h
In short: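 Male C57BL/6J mice, 3 per group, given 1 mg/kg sc every 3 days. Weight recorded on injection days. Watched for signs of duress. Humane end point was visible duress or weight loss over 15% of starting body weight.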

LNCaP [10] = assay: Induction in p21 level in human LNCAP cells after 72 hrs by RT-PCR analysis; assay type: functional, cell-based; in short: as §1
[11] = Metabolic stability in mouse liver microsomes after 1 hr by LC/MS/MS analysis in presence of NADPH; assay type: ADME, Microsome; conditions: read-out: Stability; in short: as §3
LNCaP [12] = assay: Reduction in cellular RPB1 level in human LNCAP cells at 10 uM after 72 hrs by ELISA; assay type: functional, cell-based
In short: (§4)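 LNCaP cells treated 72 h at 10 μM. DMSO vehicle and 1 μM doxorubicin for 24 h served as controls. RPB1 measured with an RPB1-specific ELISA and total p53 with a pan-p53 ELISA. Biological triplicates.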

Mus musculus [13] = assay: Toxicity in C57BL/6J mouse assessed as weight loss at 1 mg/kg, sc administered every 3 days for a cycle of 3 injections; assay type: organism-based; set-up: dose 1 mg/kg, route subcutaneous; conditions: in vivo, 72 h
In short: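 8-week-old male C57BL/6J mice, acclimated 3 days, groups of three, dosed sc in 25% DMSO/saline vehicle once every 3 days, sacrificed 2 days after the last injection. Body weight recorded on injection days and at end point; humane end point set at visible duress or >15% loss of original body weight.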

Mus musculus [14] = assay: Acute toxicity in C57BL/6J mouse assessed as ALT level at 3 mg/kg, sc after 9 days; assay type: organism-based; set-up: dose 3 mg/kg, route subcutaneous; conditions: in vivo, 216 h
In short: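 Male C57BL/6J mice, 8 weeks old, acclimated 3 days, then given a single sc injection of 1, 3 or 10 mg/kg in 25% DMSO/saline (4 per group). Weighed daily for 9 days, then sacrificed. Serum taken by retroorbital bleed and spun at 6000 rpm for 5 min. ALT, AST, total bilirubin, BUN and creatinine measured by an outside lab, blinded.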

[15] = Metabolic stability in human liver microsomes after 1 hr by LC/MS/MS analysis in presence of NADPH; assay type: ADME, Microsome; conditions: read-out: Stability; in short: as §3
Mus musculus [16] = assay: Acute toxicity in C57BL/6J mouse at 1 to 10 mg/kg, sc after 9 days; assay type: organism-based; set-up: dose 1-10 mg/kg, route subcutaneous; conditions: in vivo, 216 h
In short: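 Single sc injection in male 8-week-old C57BL/6J mice (1, 3 or 10 mg/kg in 25% DMSO/saline; n = 4 per group), followed for 9 days with daily weighing, then sacrifice. Toxicity was assessed by blinded histopathology of two mice per group and by blinded serum ALT, AST, total bilirubin, BUN and creatinine from retroorbital blood of all mice.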

LNCaP [17] = assay: Induction in IGFBP3 level in human LNCAP cells after 72 hrs by RT-PCR analysis; assay type: functional, cell-based; in short: as §1
LNCaP [18] = assay: Cytotoxicity against human LNCAP cells after 72 hrs by WST-1 assay; assay type: functional, cell-based
In short: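 LNCaP cells seeded at 5000–7500 per well and left to adhere 36–48 h. Compound added in fresh medium for 72 h. Metabolic activity read by WST-1 and IC50 derived from the dose–response. Biological triplicates.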

Mus musculus [19] = assay: Toxicity in C57BL/6J mouse assessed as total RBC count at 1 mg/kg, sc administered once every 3 days for a cycle of six injections measured 2 days post last injection; assay type: organism-based; set-up: dose 1 mg/kg, route subcutaneous; conditions: in vivo, 48 h
In short: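 Five male C57BL/6J mice bled retroorbitally into K2EDTA tubes at baseline. After 1 week of recovery they were given 1 mg/kg sc in 20% DMSO/saline every 3 days for six injections, then bled again at the end point. Hematology (WBC, RBC, hemoglobin, neutrophils, lymphocytes) measured externally. Mean of five animals, ± std.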

Mus musculus [20] = assay: Acute toxicity in C57BL/6J mouse assessed as lesions in stomach at 1 to 10 mg/kg, sc after 9 days; assay type: organism-based; set-up: dose 1-10 mg/kg, route subcutaneous; conditions: in vivo, 216 h; in short: as §2
Mus musculus [21] = assay: Acute toxicity in C57BL/6J mouse assessed as lesions in lungs at 1 to 10 mg/kg, sc after 9 days; assay type: organism-based; set-up: dose 1-10 mg/kg, route subcutaneous; conditions: in vivo, 216 h; in short: as §2
Mus musculus [22] = assay: Toxicity in NSG immunocompromised mouse model xenografted with human LNCAP cells assessed as weight loss at 1 mg/kg, sc administered once every 3 days for a cycle of six injections; assay type: organism-based; set-up: dose 1 mg/kg, route subcutaneous; conditions: in vivo, 72 h
In short: (§5)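 Male NSG mice engrafted in the left flank with 2.5 million LNCaP cells in 1:1 media/matrigel; dosing began at ~200 mm3 tumours (0.5 × L × W2). Compound or vehicle given sc in 20% DMSO/normal saline once every 3 d for six injections, n = 14 per group; weight and general health checked daily, sacrifice 2 days after final injection.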

Mus musculus [23] = assay: Acute toxicity in C57BL/6J mouse assessed as lesions in pancreas at 1 to 10 mg/kg, sc after 9 days; assay type: organism-based; set-up: dose 1-10 mg/kg, route subcutaneous; conditions: in vivo, 216 h; in short: as §2
Mus musculus [24] = assay: Acute toxicity in C57BL/6J mouse assessed as lesions in GI tract at 1 to 10 mg/kg, sc after 9 days; assay type: organism-based, Gastrointestinal tract; set-up: dose 1-10 mg/kg, route subcutaneous; conditions: in vivo, 216 h; in short: as §2
[25] = Metabolic stability in mouse liver microsomes after 1 hr by LC/MS/MS analysis; assay type: ADME, Microsome; conditions: read-out: Stability; in short: as §3
LNCaP [26] = assay: Induction in cellular p53 level in human LNCAP cells at 10 uM after 72 hrs by ELISA; assay type: functional, cell-based; in short: as §4
Mus musculus [27] = assay: Toxicity in NSG immunocompromised mouse model xenografted with human LNCAP cells assessed as distress at 1 mg/kg, sc administered once every 3 days for a cycle of six injections; assay type: organism-based; set-up: dose 1 mg/kg, route subcutaneous; conditions: in vivo, 72 h; in short: as §5
LNCaP [28] = assay: Antitumor activity against human LNCAP cells xenografted in NSG immunocompromised mouse model assessed as tumor growth inhibition at 1 mg/kg, sc administered once every 3 days for a cycle of six injections measured 2 days post last injection relative to control; assay type: functional; conditions: route subcutaneous
In short: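 Male NSG mice engrafted in the left flank with 2.5 million LNCaP cells in 1:1 media/matrigel. Treatment began at ~200 mm3 (0.5 × L × W2): 1 mg/kg sc in 20% DMSO/normal saline, or vehicle alone, every 3 days for six injections, 14 mice per group. Sacrificed 2 days after the last dose. Tumor weights compared with vehicle (T/C).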

Compound: CN(CCCNC(=O)c1cc(NC(=O)c2cc(NC(=O)c3cc(NC(=O)c4nc(NC(=O)[C@H](N)CCNC(=O)c5cc(NC(=O)c6cc(NC(=O)c7cc(NC(=O)c8nccn8C)cn7C)cn6C)cn5C)cn4C)cn3C)cn2C)cn1C)CCCNC(=S)Nc1ccc(-c2c3ccc(=O)cc-3oc3cc(O)ccc23)c(C(=O)O)c1
- Drug uptake [1]: Active

Compound: Cn1cc2cc1C(=O)NCCCC(=O)Nc1cn(C)c(n1)C(=O)Nc1cc(n(C)c1)C(=O)Nc1cc(n(C)c1)C(=O)Nc1cc(n(C)c1)C(=O)NCC[C@@H](N)C(=O)Nc1cn(C)c(n1)C(=O)Nc1cc(n(C)c1)C(=O)Nc1cc(n(C)c1)C(=O)N2
- Activity (Mus musculus [3]): Non-toxic

Compound: CC(=O)N[C@H](CCNC(=O)c1cc(NC(=O)c2cc(NC(=O)c3cc(NC(=O)c4nccn4C)cn3C)cn2C)cn1C)C(=O)Nc1cn(C)c(C(=O)Nc2cc(C(=O)Nc3cc(C(=O)Nc4cc(C(=O)NCCCN(C)CCCNC(=O)c5cccc(C(=O)O)c5)n(C)c4)n(C)c3)n(C)c2)n1
- Activity (LNCaP [4]): Dose-dependent effect
- Activity (Mus musculus [5]): Non-toxic
- remaining at 1 h [6]: > 90%
- Activity (Mus musculus [7]): Non-toxic
- Activity (LNCaP [8]): Non-toxic
- Activity (Mus musculus [9]): Non-toxic
- Activity (LNCaP [10]): Dose-dependent effect
- remaining at 1 h [11]: > 90%
- Activity (LNCaP [12]): Active
- Activity (Mus musculus [13]): Non-toxic
- Activity (Mus musculus [14]): 29 U/L
- remaining at 1 h [15]: > 90%
- Activity (Mus musculus [16]): Non-toxic
- Activity (LNCaP [17]): Dose-dependent effect
- Activity (LNCaP [18]): Dose-dependent effect
- IC50 (LNCaP [18]): 2.1 µM
- Activity (Mus musculus [19]): Non-toxic
- Activity (Mus musculus [20]): Non-toxic
- Activity (Mus musculus [21]): Non-toxic
- Activity (Mus musculus [22]): Non-toxic
- Activity (Mus musculus [23]): Non-toxic
- Activity (Mus musculus [24]): Non-toxic
- remaining at 1 h [25]: > 90%
- Activity (LNCaP [26]): Active
- Activity (Mus musculus [27]): Non-toxic
- T/C (LNCaP [28]): 52.4%

Second part, the compound after the results:

- Drug uptake [1]: Active
- Drug uptake [2]: Active
Compound: CC(=O)N[C@H](CCNC(=O)c1cc(NC(=O)c2cc(NC(=O)c3cc(NC(=O)c4nccn4C)cn3C)cn2C)cn1C)C(=O)Nc1cn(C)c(C(=O)Nc2cc(C(=O)Nc3cc(C(=O)Nc4cc(C(=O)NCCCN(C)CCCNC(=S)Nc5ccc(-c6c7ccc(=O)cc-7oc7cc(O)ccc67)c(C(=O)O)c5)n(C)c4)n(C)c3)n(C)c2)n1

- Drug uptake [2]: Active
Compound: CC(=O)N[C@@H](CNC(=O)c1cc(NC(=O)c2cc(NC(=O)c3cc(NC(=O)c4nccn4C)cn3C)cn2C)cn1C)CC(=O)Nc1cn(C)c(C(=O)Nc2cc(C(=O)Nc3cc(C(=O)Nc4cc(C(=O)NCCCN(C)CCCNC(=S)Nc5ccc(-c6c7ccc(=O)cc-7oc7cc(O)ccc67)c(C(=O)O)c5)n(C)c4)n(C)c3)n(C)c2)n1
